MrgX1 antagonist: blocks BAM8-22 activation of human MrgX1 receptor. MRGX1-HEK293 calcium flux, Fluo-4, BAM8-22 antagonism; hits give low values. Q96LB2. actives 1.3% (n = 310,000). AID 588676. B-score at 10 µM;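 active means calcium-response B-score plate-corrected more than 3 library SD below zero, starting fluorescence within 5 deviations, no agonist response on first addition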;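 further: peak minus trough fluorescence over baseline after final BAM8-22 challenge near maximal dose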
Target sequence (Q96LB2 whole entry, looked up): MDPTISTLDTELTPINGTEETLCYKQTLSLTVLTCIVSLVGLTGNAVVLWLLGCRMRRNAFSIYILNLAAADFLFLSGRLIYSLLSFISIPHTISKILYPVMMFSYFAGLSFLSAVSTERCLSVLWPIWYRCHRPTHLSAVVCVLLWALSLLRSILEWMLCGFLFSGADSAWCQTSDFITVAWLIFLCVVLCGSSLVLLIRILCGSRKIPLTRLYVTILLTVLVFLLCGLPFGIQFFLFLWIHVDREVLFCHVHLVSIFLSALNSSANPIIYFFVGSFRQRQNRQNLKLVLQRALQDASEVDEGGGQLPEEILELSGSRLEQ
RGS4 block: inhibitors of human RGS4; P49798; HEK293 M3R/RGS4 inducible, Fluo-4 calcium flux; hits give high values; triggered by carbachol at its EC20; B-score at 10 µM; actives 0.45% (n = 310,000); AID 463165;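 active means B-score, a plate-corrected calcium signal, over three deviations above library mean, with baseline fluorescence within five deviations of library mean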;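 further: RGS4 expression induced by doxycycline in cells with stable M3 receptor; B-score is computed from the integrated fluorescence ratio over baseline after carbachol; higher B-score means a larger calcium signal and so more RGS4 inhibition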
Target sequence (P49798 whole entry, looked up): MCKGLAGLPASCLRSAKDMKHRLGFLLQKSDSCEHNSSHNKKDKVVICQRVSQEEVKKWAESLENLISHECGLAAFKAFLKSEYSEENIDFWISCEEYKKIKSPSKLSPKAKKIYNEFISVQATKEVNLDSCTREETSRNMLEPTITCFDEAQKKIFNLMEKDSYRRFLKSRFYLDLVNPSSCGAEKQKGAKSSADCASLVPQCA
MrgX1 agonist: activates human MrgX1 receptor signaling | MrgX1-HEK293 cells, Fluo-4 calcium fluorescence, agonist mode; hits give high values | Q96LB2 | B-score at 10 µM | actives 0.44% (n = 310,000);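 active means calcium response B-score plate-corrected fluorescence ratio at least 3 library SD, with starting fluorescence B-score inside 5 SD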
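Test system: Stable human MrgX1 HEK293 cell line | Schedule: Overnight plating before 1 h dye loading | Read-out basis: Baseline-normalised fluorescence change ratio, B-scored | Detection: Kinetic calcium dye fluorescence, Fluo-4 NW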
MrgX1 PAM: allosterically activates human MrgX1 receptor signaling. Q96LB2. MrgX1-HEK293, Fluo-4 calcium flux, FDSS; hits give high values. B-score at 10 µM. actives 0.63% (n = 310,000);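 active means plate-corrected calcium response at least 3 library SD above typical, normal starting fluorescence, not activating the receptor alone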;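 further: compound read alongside a low EC10 to EC30 dose of BAM8-22 agonist; peak minus trough fluorescence over baseline measured at the second addition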
RGS4 act: potentiators or activators of RGS4. HEK293 M3R/inducible RGS4, carbachol calcium flux Fluo4; hits give low values. B-score at 10 µM. actives 0.92% (n = 310,000). AID 463111;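 active means B-score of the integrated calcium signal more than 4 SD below the library mean, with starting fluorescence not abnormally high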;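 further: negative B-score means reduced calcium response which marks RGS4 activation or potentiation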
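Material: M3R-expressing HEK293 line, RGS4 induced by doxycycline | Schedule: Overnight RGS4 induction, 30 min dye load 37 °C, 20 min compound RT | Measured by: Fluo4 fluorescence kinetic imaging of calcium | Read-out: Integrated calcium ratio converted to B score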
RGS4 activ val: RGS4 activation, validation assay; actives 89% (n = 1,100); shares compounds with RGS4 act; inhibition, % at 10 µM; HEK293 M3R/RGS4 inducible, carbachol calcium flux Fluo4; AID 602282;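 active means inhibition above 3 SD of the buffer control wells, cut at about 41% in these data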;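 further: signal is the integrated peak-minus-minimum Fluo4 fluorescence over baseline ratio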
M3R Ca counter: activity in cells without induced RGS4 expression. shares compounds with RGS4 act. HEK293 M3R non-induced RGS4, Fluo4 calcium flux; after carbachol challenge at its EC90. inhibition, % at 10 µM. actives 82% (n = 1,100);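 active means inhibition exceeding 3 SD of buffer-only control wells, cut at about 26% in these data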;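 further: percent drop in integrated peak-minus-baseline over baseline Fluo4 ratio after carbachol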
Each line names hits and unclear results; the compound was inactive in the other large screens (follow-up assays come after a bar, where shown). Hits are enriched below; roughly 3.5% of the tested compounds scored in any of these assays.

CCOC(=O)c1ccc(Nc2cc(C)nc(-c3ccccc3O)n2)cc1	RGS4 act -8.3 | RGS4 activ val 90 | M3R Ca counter 66
COc1cc(Br)cc(/C=N/NC(=O)Cc2ccccc2)c1O	none
CCCCC(CC)C(=O)Oc1ccc(O)c(C(C)(C)C)c1 (configuration not stated)	RGS4 act -7.7 | RGS4 activ val 92 | M3R Ca counter 87
Cc1ccc(C(=O)c2cnc3ccccc3c2-c2ccccc2)cc1	RGS4 act -8.3 | RGS4 activ val 78 | M3R Ca counter 58
CNc1nc(-c2ccccc2)[n+](-c2ccc(C)cc2)s1	RGS4 act -14 | RGS4 activ val 97 | M3R Ca counter 93
Cc1cc(NC(=O)c2ccc3c(c2)OCCO3)ccc1NC(=O)c1cc2ccccc2o1	RGS4 act -8.7 | RGS4 activ val 78 | M3R Ca counter inactive
Cc1cccc(N2CCN(C(=O)CCC(=O)N3CCOc4ccc(Cl)cc43)CC2C)c1 (configuration not stated)	none
CCOc1ccc(C(C)NC(=O)C2CCC2)cc1 (configuration not stated)	none
COc1ccc(OC)c2c1C(=O)C(Cl)=C(Cl)C2=O	RGS4 act -8.2 | RGS4 activ val 80 | M3R Ca counter 65
CCN(CC)CCNC(=O)c1ccc(NC(=O)c2c(C)nn(-c3ccc(F)cc3)c2Cl)cc1	RGS4 act -9.8 | RGS4 activ val 92 | M3R Ca counter 88
CN(C)CC[C@@H](c1ccc(Br)cc1)c1ccccn1	none
COc1ccc2nc3c(cc2c1)c(NC(=O)c1cccs1)nn3CC(C)C	RGS4 act -8.5 | RGS4 activ val 86 | M3R Ca counter 61
COC(=O)[C@@]1(Cc2ccc(OC)cc2)[C@H]2c3cc(C(=O)N(C)C)n(Cc4c(CO)[nH]cc(C)c4=O)c3C[C@H]2CN1C(=O)c1ccccc1	none
CC(C)c1ccc(CCNC(=O)CSC(=S)N2CCCC2)cc1	none
Cn1c(SCC(=O)Nc2ccc3[nH]c(=O)[nH]c3c2)nnc1-c1ccccc1	none
Cc1nc2nc(SCC(=O)NCCCN3CCCC3)nn2c(C)c1Cc1ccccc1Cl	RGS4 act -8.2 | RGS4 activ val 78 | M3R Ca counter 42
CC(=O)c1ccc(OCC(=O)N2CCCC(Nc3ccc(C)c(C)c3)C2)cc1 (configuration not stated)	none
N#Cc1ccccc1NC(=O)c1ccc2c(Cl)c3c(nc2c1)CCCC3	RGS4 act -8.1 | RGS4 activ val 72 | M3R Ca counter 47
CCN(CC(=O)NCc1ccc(Cl)cc1)C(=O)CSc1ccc(Br)cc1	none
COc1ccc(-c2cc(=O)c3c(O)c(OC)c(O)cc3o2)cc1	none
Cc1noc(C)c1S(=O)(=O)N(CC(=O)NCc1ccc2c(c1)OCO2)c1ccc(C(C)C)cc1	RGS4 act -8.3 | RGS4 activ val inactive | M3R Ca counter inactive
CCN(CC)c1ccc(/C=N/N2CCOCC2)c(O)c1	none
O=C(Nc1ccc(S(=O)(=O)N2CCOCC2)cc1)c1cc(-c2cc(Cl)ccc2O)n[nH]1	RGS4 act -8.4 | RGS4 activ val 93 | M3R Ca counter 71
Cc1ccc(C)c(S(=O)(=O)N2CCCC2CNC(=O)C(=O)NCCc2ccccc2)c1 (configuration not stated)	RGS4 act -10 | RGS4 activ val 80 | M3R Ca counter 31
O=c1c2ccccc2nc(/C=C/c2cccnc2)n1CCc1ccccc1	RGS4 act -9.7 | RGS4 activ val 56 | M3R Ca counter inactive
CN1/C(=C\C(=O)Nc2ccc(Br)cc2)C(C)(C)c2ccccc21	RGS4 act -9.2 | RGS4 activ val 92 | M3R Ca counter 96
CCc1ccc(NC(=O)c2sc3nc(C)nc(N4CCN(c5ccccn5)CC4)c3c2C)cc1	RGS4 act -8.5 | RGS4 activ val 64 | M3R Ca counter 84
O=C(O)CC1(CC(=O)Nc2ccccc2N2CCOCC2)CCCC1	none
CCc1ccc(NC(=O)CCc2nc3cccnc3n2Cc2ccc(OC)cc2)cc1	RGS4 act -8 | RGS4 activ val inactive | M3R Ca counter inactive
COc1cc2c(cc1OC)-c1cc(NC3CCCC3)nc(=O)n1CC2	none
Cc1ccc(-c2csc(N/N=C/c3ccco3)n2)cc1	none
OCCN1CCN(C2Cc3cc(Cl)ccc3Sc3ccc(Cl)cc32)CC1 (configuration not stated) (tested in a mixture with another compound)	none
CCCCn1c(N)c(N(CCC(C)C)C(=O)C2CCN(C(=O)c3ccccc3C)CC2)c(=O)[nH]c1=O	none
S=C(NCC1CCCCC1)Nc1ccc(Oc2ccccc2)cc1	RGS4 act -7.6 | RGS4 activ val 93 | M3R Ca counter 60
CCOc1ccc(Cc2n[nH]c(=S)n2Cc2ccccc2)cc1	RGS4 act -8.8 | RGS4 activ val 61 | M3R Ca counter 84
CCN(CC)CC#CCOC(c1ccccc1)c1ccccc1	RGS4 act -9.2 | RGS4 activ val 88 | M3R Ca counter 57
CN(CCC#N)C(=O)COC(=O)c1ccc2c(c1)C(=O)N(C1CCCCC1)C2=O	none
CCCc1nnc(NC(=O)CCC(=O)N2CCCCC2CC)s1 (configuration not stated)	RGS4 act -7.8 | RGS4 activ val inactive | M3R Ca counter inactive
OC(C#CCN1CCCC1)(c1ccccc1)c1ccccc1	RGS4 act -7.6 | RGS4 activ val 94 | M3R Ca counter 91
COc1ccc(-c2cc(=O)oc3c(C)c(OC(C)C(=O)Nc4ccc(CN5CCOCC5)cc4)ccc23)cc1 (configuration not stated)	none
CC(=O)c1cc2ccc(O)cc2oc1=O	none
CN(C)CCNC(=O)c1cc2c(s1)-c1ccc(Cl)cc1SC2	RGS4 act -13 | RGS4 activ val 94 | M3R Ca counter 93
O=C(CN1CCN(C/C=C/c2ccccc2)CC1)NCc1ccccc1	none
CN(C)Cc1ccccc1CCc1ccccc1	RGS4 act -8.3 | RGS4 activ val 78 | M3R Ca counter 42
CC(C)C(OC(=O)c1cccs1)C(=O)NCc1ccccc1 (configuration not stated)	none
C=CCSC(=C(C#N)C#N)c1cc2c([nH]1)CCCC2	RGS4 act -9.2 | RGS4 activ val 90 | M3R Ca counter 32
Cc1ccc(C)c(OCc2cc(C(=O)N3CCc4sccc4C3)no2)c1	none
COc1ccc2c(C)cc(N3CCCCCC3)nc2c1	RGS4 act -11 | RGS4 activ val 92 | M3R Ca counter 75
O=C(CNS(=O)(=O)c1ccccc1)N1CCc2ccccc2C1	none

Screening results as filed in PubChem.
